From ChEMBL document CHEMBL1145764, “Nonbenzamidine isoxazoline derivatives as factor Xa inhibitors” (Bioorg Med Chem Lett, 2003)

Experiments:
Prothrombin = Prothrombin (Homo sapiens, UniProt P00734); experiment: Inhibitory activity against thrombin using human purified enzyme
How it was run: (§1)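 Human purified enzyme in 0.1 M sodium phosphate buffer with 0.2 M NaCl and 0.5% polyethylene glycol 6000, pH 7.0. Inhibitor tested at eight half-log concentrations from 10 down to 0.00316. Plates read at 405 nm for 30 min. Rates compared with no-inhibitor controls to give % activity, converted to Ki using substrate concentration and Km. Duplicate runs with common internal standards.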

Serine protease 1 = Serine protease 1 (Homo sapiens, UniProt P07477); experiment: Inhibitory activity against trypsin using human purified enzyme; how it was run: as §1
Sequence of Serine protease 1 (P07477 whole entry): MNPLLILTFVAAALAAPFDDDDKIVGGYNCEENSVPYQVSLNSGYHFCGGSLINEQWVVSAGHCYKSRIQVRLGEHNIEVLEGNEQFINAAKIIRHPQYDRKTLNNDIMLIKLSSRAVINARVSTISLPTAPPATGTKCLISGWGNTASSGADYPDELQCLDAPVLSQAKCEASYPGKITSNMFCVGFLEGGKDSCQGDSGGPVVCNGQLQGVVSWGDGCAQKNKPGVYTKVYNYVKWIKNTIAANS

Coagulation factor X [1] = target: Coagulation factor X (Homo sapiens, UniProt P00742); experiment: Inhibitory activity against factor Xa using human purified enzyme.; how it was run: as §1
Sequence of Coagulation factor X (Homo sapiens, UniProt P00742) (P00742 41-179 limits assumed): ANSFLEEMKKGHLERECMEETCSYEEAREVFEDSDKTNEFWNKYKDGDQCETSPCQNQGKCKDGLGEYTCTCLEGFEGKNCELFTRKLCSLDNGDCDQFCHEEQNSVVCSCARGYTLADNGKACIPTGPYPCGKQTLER
Sequence of Coagulation factor X (Homo sapiens, UniProt P00742) (P00742 235-488 limits assumed): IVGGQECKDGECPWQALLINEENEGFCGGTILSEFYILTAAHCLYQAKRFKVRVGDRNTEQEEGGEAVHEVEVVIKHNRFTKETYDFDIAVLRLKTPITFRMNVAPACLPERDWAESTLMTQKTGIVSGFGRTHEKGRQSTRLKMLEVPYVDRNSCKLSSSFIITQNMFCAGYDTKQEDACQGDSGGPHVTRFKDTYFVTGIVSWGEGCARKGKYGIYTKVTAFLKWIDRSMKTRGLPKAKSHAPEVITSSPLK

Coagulation factor X [2] = target: T1, Coagulation factor X (Oryctolagus cuniculus, UniProt O19045); experiment: Inhibitory activity against Rabbit factor Xa was determined
T1 sequence (O19045 whole entry): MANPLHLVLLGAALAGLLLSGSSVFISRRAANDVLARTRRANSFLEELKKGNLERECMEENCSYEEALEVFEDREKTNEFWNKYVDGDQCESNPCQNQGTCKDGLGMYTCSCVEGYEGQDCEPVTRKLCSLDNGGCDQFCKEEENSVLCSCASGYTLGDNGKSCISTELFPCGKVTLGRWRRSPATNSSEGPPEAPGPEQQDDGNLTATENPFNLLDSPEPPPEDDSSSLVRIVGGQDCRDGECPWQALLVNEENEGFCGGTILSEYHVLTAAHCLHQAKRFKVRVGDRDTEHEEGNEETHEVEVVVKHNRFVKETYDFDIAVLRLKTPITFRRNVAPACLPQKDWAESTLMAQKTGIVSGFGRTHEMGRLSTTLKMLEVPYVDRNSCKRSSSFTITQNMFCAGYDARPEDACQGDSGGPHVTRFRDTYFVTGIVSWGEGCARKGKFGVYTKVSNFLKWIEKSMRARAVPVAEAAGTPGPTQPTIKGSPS

Oryctolagus cuniculus [3] = species on record: Oryctolagus cuniculus; experiment: (§2) Inhibitory concentration required for antithrombotic efficacy in rabbit arterio-venous shunt model; assay type: functional, organism-based
[4] = Pharmacokinetic profile in terms of half life was determined at a dose of 0.5 mg/kg administered intravenously in dog; assay type: ADME, organism-based, Canis lupus familiaris; design: dose 0.5 mg/kg, route intravenous; conditions: in vivo, iv
[5] = Pharmacokinetic profile in terms of clearance was determined at a dose of 0.5 mg/kg administered intravenously in dog; assay type: ADME, organism-based, Canis lupus familiaris; design: dose 0.5 mg/kg, route intravenous; conditions: in vivo, iv
[6] = Pharmacokinetic profile in terms of clearance was determined at a dose of 5 mg/kg administered intravenously in dog; assay type: ADME, organism-based, Canis lupus familiaris; design: dose 5 mg/kg, route intravenous; conditions: in vivo, iv
Oryctolagus cuniculus [7] = species on record: Oryctolagus cuniculus; experiment: as §2; assay type: functional
[8] = Pharmacokinetic profile in terms of half life was determined at a dose of 5 mg/kg administered intravenously in dog; assay type: ADME, organism-based, Canis lupus familiaris; design: dose 5 mg/kg, route intravenous; conditions: in vivo, iv

| Ki (Prothrombin) [nM] | Ki (Serine protease 1) [nM] | Ki (Coagulation factor X [1]) [nM] | Structure (SMILES) | also measured |
| --- | --- | --- | --- | --- |
| 800 | > 1600 | 2.5 | NC(=O)NCC1(C(=O)Nc2ccc(-c3ccccc3S(N)(=O)=O)cn2)CC(c2ccc(Cl)c(N)c2)=NO1 (single isomer, unassigned; (-)) | Ki (Coagulation factor X [2]): 4.7 nM; ID50 (Oryctolagus cuniculus [3]): 5.5 µmol/kg/h; half-life [4]: 2.32 h; clearance [5]: 7.17 mL/min/kg |
| 6200 | > 4200 | 2.2 | Nc1cc(C2=NOC(CNS(=O)(=O)Cc3ccccc3)(C(=O)Nc3ccc(-c4ccccc4S(N)(=O)=O)cn3)C2)ccc1Cl (racemic) |  |
| 18000 | > 8000 | 3.7 | CCCS(=O)(=O)NCC1(C(=O)Nc2ccc(-c3ccccc3S(N)(=O)=O)cn2)CC(c2ccc(Cl)c(N)c2)=NO1 (racemic) |  |
| > 6300 | > 4200 | 10 | COc1ccc(C2=NOC(CNS(C)(=O)=O)(C(=O)Nc3ccc(-c4ccccc4S(N)(=O)=O)cn3)C2)cc1 (centres undefined) |  |
|  |  |  | N=C(N)c1cccc(C2=NOC(Cn3cnnn3)(C(=O)Nc3ccc(-c4ccccc4S(N)(=O)=O)cn3)C2)c1 (centres undefined) | clearance [6]: 22 mL/min/kg; ID50 (Oryctolagus cuniculus [7]): 0.032 µM/h/kg; half-life [8]: 1.1 h; Ki (Coagulation factor X [2]): 0.11 nM |
| > 21000 | > 1600 | 15 | Nc1cc(C2=NOC(Cn3cccn3)(C(=O)Nc3ccc(-c4ccccc4S(N)(=O)=O)cn3)C2)ccc1Cl (single isomer, unassigned; (-)) |  |
|  |  | 130 | CC1(C(=O)Nc2ccc(-c3ccccc3S(N)(=O)=O)cc2)CC(c2ccc(Cl)c(N)c2)=NO1 (centres undefined) |  |
|  |  | 7.2 | CC1(C(=O)Nc2ccc(-c3ccccc3S(N)(=O)=O)cc2)CC(c2cccc(C(=N)N)c2)=NO1 (centres undefined) |  |
| > 21000 | > 1600 | 320 | Nc1cc(C2=NOC(Cn3cnnn3)(C(=O)Nc3ccc(-c4ccccc4S(N)(=O)=O)cn3)C2)ccc1Cl (single isomer, unassigned; (+)) |  |
| 14000 | > 8000 | 15 | Nc1cc(C2=NOC(CNC=O)(C(=O)Nc3ccc(-c4ccccc4S(N)(=O)=O)cn3)C2)ccc1Cl (racemic) |  |
| > 21000 | > 1600 | 11 | CC(=O)NCC1(C(=O)Nc2ccc(-c3ccccc3S(N)(=O)=O)cn2)CC(c2ccc(Cl)c(N)c2)=NO1 (racemic) |  |
| 800 | > 8000 | 1.5 | CS(=O)(=O)NCC1(C(=O)Nc2ccc(-c3ccccc3S(N)(=O)=O)cn2)CC(c2ccc(Cl)c(N)c2)=NO1 (stereo in doubt) | ID50 (Oryctolagus cuniculus [7]): 8 µM/h/kg; Ki (Coagulation factor X [2]): 2.3 nM; half-life [4]: 7.25 h; clearance [5]: 8.83 mL/min/kg |
| 17000 | > 8000 | 3 | Nc1cc(C2=NOC(CNS(=O)(=O)c3cccnc3)(C(=O)Nc3ccc(-c4ccccc4S(N)(=O)=O)cn3)C2)ccc1Cl (racemic) |  |
| > 21000 | > 1600 | 14 | Nc1cc(C2=NOC(Cn3cccn3)(C(=O)Nc3ccc(-c4ccccc4S(N)(=O)=O)cn3)C2)ccc1Cl (racemic) |  |
| 5200 | > 5200 | 4.6 | CS(=O)(=O)NCC1(C(=O)Nc2ccc(-c3ccccc3S(N)(=O)=O)cn2)CC(c2ccc3onc(N)c3c2)=NO1 (centres undefined) |  |
| 19000 | > 1600 | 7.1 | Nc1cc(C2=NOC(Cn3cnnn3)(C(=O)Nc3ccc(-c4ccccc4S(N)(=O)=O)cn3)C2)ccc1Cl (stereo in doubt; 20 (-)) |  |
| > 21000 | > 8000 | 1.2 | Nc1cc(C2=NOC(CNS(=O)(=O)c3ccsc3)(C(=O)Nc3ccc(-c4ccccc4S(N)(=O)=O)cn3)C2)ccc1Cl (racemic) |  |
| > 21000 | > 1600 | 1100 | Nc1cc(C2=NOC(Cn3cccn3)(C(=O)Nc3ccc(-c4ccccc4S(N)(=O)=O)cn3)C2)ccc1Cl (single isomer, unassigned; (+)) |  |
| > 21000 | > 8000 | 1.7 | Nc1cc(C2=NOC(CNS(=O)(=O)c3ccccc3)(C(=O)Nc3ccc(-c4ccccc4S(N)(=O)=O)cn3)C2)ccc1Cl (racemic) |  |
| 1300 | > 8000 | 1.9 | CS(=O)(=O)NCC1(C(=O)Nc2ccc(-c3ccccc3S(N)(=O)=O)cn2)CC(c2ccc(Cl)c(N)c2)=NO1 (racemic) |  |
| > 21000 | > 6000 | 69 | NC(=O)NCC1(C(=O)Nc2ccc(-c3ccccc3S(N)(=O)=O)cn2)CC(c2ccc(Cl)c(N)c2)=NO1 (single isomer, unassigned; (+)) |  |
| 6600 | > 8000 | 3.3 | Nc1cc(C2=NOC(CNS(=O)(=O)CC(F)(F)F)(C(=O)Nc3ccc(-c4ccccc4S(N)(=O)=O)cn3)C2)ccc1Cl (racemic) |  |
| > 21000 | > 4200 | 240 | CS(=O)(=O)NCC1(C(=O)Nc2ccc(-c3ccccc3S(N)(=O)=O)cn2)CC(c2ccc(Cl)c(N)c2)=NO1 (single isomer, unassigned; (+)) |  |
| > 21000 | > 4200 | 34 | Nc1cc(C2=NOC(Cn3cncn3)(C(=O)Nc3ccc(-c4ccccc4S(N)(=O)=O)cn3)C2)ccc1Cl (racemic) |  |
| > 6300 | > 4200 | 69 | CCNC(=O)NCC1(C(=O)Nc2ccc(-c3ccccc3S(N)(=O)=O)cn2)CC(c2ccc(Cl)c(N)c2)=NO1 (racemic) |  |
| > 21000 | > 1600 | 10 | Nc1cc(C2=NOC(Cn3cnnn3)(C(=O)Nc3ccc(-c4ccccc4S(N)(=O)=O)cn3)C2)ccc1Cl (racemic) |  |
| 9300 | > 1600 | 2.5 | NC(=O)NCC1(C(=O)Nc2ccc(-c3ccccc3S(N)(=O)=O)cn2)CC(c2ccc(Cl)c(N)c2)=NO1 (racemic) |  |
| 5900 | > 8000 | 5.5 | Nc1cc(C2=NOC(CNS(N)(=O)=O)(C(=O)Nc3ccc(-c4ccccc4S(N)(=O)=O)cn3)C2)ccc1Cl (racemic) |  |
